Assay outcomes: PubChem, several laboratories
STAT3 blocker = STAT3 signaling inhibition; AID 862; 190,000 compounds, 0.89% hits; inhibition, % at 5.5 µM; U3A cells, IL-6 STAT3-luciferase reporter, luminescence; host cell line lacks STAT1;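 active means inhibition above the mean inhibition across all screened compounds plus 3 SD, cut at about 44% in these data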;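 further: 0% = DMSO only wells and 100% = 100 µM nifuroxazide control wells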
STAT1 act = increases IFN-gamma driven STAT1 reporter signal. NIH 3T3 STAT1-luciferase reporter, luminescence; 100% = IFN-gamma alone, no compound. activation (% of control), % at 5.5 µM. AID 932. 200,000 compounds, 2.6% hits;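 active means activation above the screen-wide mean activation plus 3 SD, cut at about 130% in these data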;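 further: raw ratio to IFN-gamma control signal so 100% means no change and 0% no light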
NF-kB neuron act = raises NF-kB expression in human neuronal cells; NF-kB reporter expression; stronger effect = higher value; fold change at 12.5 µM; 190,000 compounds, 1.6% hits; AID 1239; in the data active means fold change above about 3.3
STAT3 act = STAT3 signaling activation | U3A cells, IL-6 STAT3-luciferase reporter, luminescence; 100% = signal with IL-6 EC80 alone | activation (% of control), % at 5.6 µM | 190,000 compounds, 0.91% hits | AID 871;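 active means activation above the screen-wide mean of compound activation plus 3 SD, cut at about 130% in these data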;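 further: 0% = background luminescence of wells with medium and substrate only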
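Material: STAT3-luciferase reporter U3A cells; Probe or stimulus: IL-6 (33 ng/mL); Incubation: compound pre-incubation 1 h before IL-6, then 6 h stimulation at 37 °C; Technique: luminescence from STAT3-driven luciferase reporter; Evaluation: % activation versus median of IL-6-stimulated wells; Controls: IL-6-only high control.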
APP 5'UTR act = APP 5'UTR luciferase reporter activation | SH-SY5Y APP 5'UTR luciferase reporter, luminescence; zero percent = DMSO vehicle wells | activation, % at 2 µM | 190,000 compounds, 1% hits | AID 1276;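 active means activation above a set limit, based on mean plus 3 SD of controls, cut at about 140% in these data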
STAT1 inh = inhibitors of IFN-gamma induced STAT1 signaling | NIH 3T3 STAT1-luciferase reporter, luminescence | AID 920 | 200,000 compounds, 0.35% hits | inhibition, % at 5.5 µM;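 active means inhibition above a set limit, the mean inhibition across all tested compounds plus 3 SD, cut at about 34% in these data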;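 further: 0% = IFN-gamma with DMSO and 100% = IFN-gamma with 300 µM nifuroxazide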
* hit, by the source's call; nt = no result given. Hits are enriched below; roughly 5.1% of the tested compounds scored in any of these assays.

SMILES	STAT3 blocker	STAT1 act	NF-kB neuron act	STAT3 act	APP 5'UTR act	STAT1 inh
Cc1ccc(-n2[nH]c(=O)c(-c3ccccn3)c2C)cc1	88*	30	0.97	25	3	76*
COC(=O)[C@@H]1CCCN1C(=O)CCc1nnc(CCC2CCCCC2)o1	4	139*	2.6	101	55	-42
COc1ccc(-c2nc(N)n(C(=O)c3ccco3)n2)cc1	22	100	1.2	88	10	1
CCn1cnc2cc(NC(=O)c3cccs3)ccc21	12	135*	2.5	92	76	-41
COc1ccc(-c2nnc(SCc3ccccc3F)o2)cc1	1	142*	7.7*	101	157*	-46
C/C(=N\NC(=O)c1ccc(CN2CCOCC2)cc1)c1ccc(NC(=O)c2ccccc2)cc1	10	131*	1.5	96	74	-37
CN(C)c1ccc(/C=C2/SC(=O)N(CCN=C3NS(=O)(=O)c4ccccc43)C2=O)cc1	-17	133*	1.4	110	35	-37
COc1cnc(-c2ccccn2)nc1Oc1ccccc1Cl	-15	98	0.36	117	nt	2
Cn1c(=O)c2c(nc(NC(Cc3ccccc3)C(=O)O)n2Cc2ccccc2)n(C)c1=O (centres undefined)	2	102	1	101	6	-3
CC(C)n1nnnc1SCC(=O)c1ccc2c(c1)OCCO2	6	112	2.2	98	156*	-14
O=C(Nc1ccc2c(c1)OCCO2)c1ccccn1	70*	56	2.6	45	107	47*
CCCc1ccc(OCc2ccc(C(=O)O)o2)c(OC)c1	9	127	4.2*	95	82	-30
O=c1[nH]c(N/N=C\c2ccc3c(c2)OCO3)nc2ccccc12	35	140*	4.4*	74	205*	-45
O=[N+]([O-])c1cc(Br)c(OCc2nnc(-c3ccccc3)o2)c(Br)c1	4	103	1	103	20	-4
CNc1nc(-c2ccc([N+](=O)[O-])cc2)cs1	23	137*	2.1	84	34	-40
Cc1ccc(C(=O)Nc2ncc(Cc3ccccc3)s2)o1	35	121	1.3	73	205*	-23
Cc1ccc2c(c1)c1cccc3c1n2CCN3CCC(N)=O	-22	143*	1.5	125	88	-47
COc1ccc(-c2csc(Nc3cccnc3)n2)cc1	-1	134*	2.4	101	44	-47
CC(=O)c1cc(C(=O)Nc2ccc(C(=O)O)cc2)oc1C	7	92	1.3	95	15	2
Fc1cccc(/C=N/Nc2ncnc3nc[nH]c23)c1	24	138*	2.1	79	17	-42
CCN(CC)CCNc1nc(-c2cccs2)c(CC(=O)O)s1	7	100	0.91	101	-6	-1
c1ccc(-c2nnc(-c3ccncc3)nc2-c2ccccc2)cc1	-5	101	2.4	105	-2	-4
CN(Cc1ccc(-n2cccn2)cc1)Cc1nc(-c2cnccn2)no1	6	104	1.1	105	4	-6
O=C1c2ccccc2C(=O)N1CCCP(=O)(O)CCc1ccccc1	3	98	0.93	99	15	2
CN(C)CCCOC(=O)COc1ccc(C(C)(C)C)cc1	3	93	1.1	100	-2	7
SMILES	STAT3 blocker	STAT1 act	NF-kB neuron act	STAT3 act	APP 5'UTR act	STAT1 inh
O=C(NCCc1ccccc1)c1ccccc1NC(=O)C1CCCO1 (centres undefined)	-1	134*	3.4*	101	158*	-36
Cc1cc(Nc2cccc(Cl)c2)nc(N2CCOCC2)n1	4	100	0.86	100	9	0
COc1ccc(C(=O)C(OC(=O)c2ccccc2)c2ccccc2)cc1 (centres undefined)	-22	133*	1.5	125	42	-36
O=C(CCC(=O)N1CCc2ccccc21)Nc1ccccc1	-4	101	1.1	104	3	-1
CC(=O)NC(c1ccc(Cl)cc1)c1c(O)ccc2ccc(O)cc12 (centres undefined)	-11	130*	0.67	110	-19	-33
COc1ccc(Cl)cc1NC(=O)COc1cccc(-n2cnnn2)c1	20	110	0.47	82	-7	-11
Cc1ccc(NNS(=O)(=O)c2ccc(C)cc2)cc1	-36	98	1.1	135*	17	3
COc1cc(C(=O)OCC(=O)N(C)C)cc(NC(=O)c2ccco2)c1OC	5	108	0.87	96	16	-9
CCOC(=O)c1ccc(NC(=O)CN2CCN(Cc3ccccc3)CC2)cc1	-4	96	1.3	105	8	2
COc1ccc(CCN=CC2=C(O)CC(C)(C)CC2=O)cc1	4	91	1.2	100	-3	10
Cc1ccc(N2CC(C(=O)OCc3ccc([N+](=O)[O-])cc3)CC2=O)cc1 (centres undefined)	-4	92	1	103	-26	9
O/C(=C\c1nc2ccccc2nc1/C=C(\O)c1ccccc1)c1ccccc1	-39	134*	1.2	145*	83	-39
CC(C)Cn1c(-c2ccco2)csc1=Nc1cccnc1	6	97	0.83	98	16	4
O=C(Nc1ccccc1)N1CCc2ccccc21	18	146*	6.5*	87	102	-47
CCc1[nH]c(=O)c(C#N)c2c1COC(C)(C)C2	2	104	0.8	105	21	-5
CC(C)C(=O)Nc1nc(-c2ccc([N+](=O)[O-])cc2)cs1	26	120	1.6	82	21	-24
Cc1ccc(N=Cc2nc(-c3ccco3)oc2O)cc1	5	141*	3.5*	98	75	-44
Cc1cc(C)n2nc3ccccc3c2n1	-19	102	1.5	120	-9	-3
Cc1cc(N=Cc2c(O)ccc3ccccc23)no1	-34	91	0.98	135*	-9	10
O=C(Nc1nc(-c2nc3ccccc3s2)cs1)C1COc2ccccc2O1 (centres undefined)	-9	132*	3	107	36	-34
O=C(C1CCCCC1)N1CCc2ccccc21	1	111	1.1	100	5	-13
COC(=O)c1[nH]c(=O)c2ccccc2c1O	4	103	1.1	98	4	-2
Cc1ccc(C(=O)NNC(=O)c2ccc(SCC3CCCO3)c([N+](=O)[O-])c2)cc1 (centres undefined)	-3	93	0.96	106	4	7
COc1cccc(C(=O)N=c2sc3cc(S(C)(=O)=O)ccc3n2C)c1	11	132*	1.1	93	114	-38
CC(C)(C=O)C1=CC(=O)c2ccccc2C1=O	-43	88	0.97	139*	-81	14
COc1ccc(-c2csc(NC(C)=O)n2)cc1OC	2	102	1	102	8	-2
CCCCc1ccc(NC(=O)C2CCCO2)cc1 (centres undefined)	11	130*	2.6	94	89	-33
